Measured values of several laboratories.
Each line is one published result; the experiments were not run side by side.

Compound	target or system	assay	system	setting	quantity	result
COCC(=O)N1CCC[C@H](C(=O)NCc2nc(-c3ccccc3)cs2)C1			male Sprague-Dawley rat, plasma	oral, 3 mg/kg	AUC	110 µM·h
C[C@H]1Oc2cc(cnc2N)-c2c(nn(C)c2C#N)CN(C)C(=O)c2ccc(F)cc21			male Sprague-Dawley rat, plasma	oral, 5 mg/kg, single dose	AUC(0-t)	1780 ng·h/mL
CN(Cc1cn(Cc2ccc(-c3nc4cc(-c5ccccc5)ccn4c3Nc3ccc(C(=O)O)cc3)cc2)nn1)c1cccc2c1C(=O)N(C1CCC(=O)NC1=O)C2=O (stereo not drawn)	HCT-116	cell growth or viability		72 h	CC50	190 µM
COc1cccc2c(N3CCC(CCP(=O)(O)O)CC3)ncnc12	EMT6		female BALB/c, tumour	subcutaneous, 50 mg/kg, tumour-bearing	half-life	6.6 h
O=C1CCC(N2C(=O)c3cccc(NCc4cn(Cc5ccc(-c6nc7cc(-c8ccccc8)ccn7c6Nc6ccc(C(=O)O)cc6)cc5)nn4)c3C2=O)C(=O)N1 (stereo not drawn)	HCT-116	cell growth or viability		72 h	CC50	193 µM
O=c1[nH]cc(F)c(=O)[nH]1	PC-9	cell growth or viability, CCK-8		50 µM	viability	31.9%
COCC(=O)N1CCC[C@H](C(=O)NCc2nc(-c3ccc(C#N)cc3)cs2)C1			male Sprague-Dawley rat, plasma	oral, 3 mg/kg	AUC	120 µM·h
COc1nc(-c2cccc(-c3ccccc3)c2C)ccc1CNCCNC(=O)CCCCCCCCCCC(=O)N1CCN(CCNC(=O)c2cc3c(=O)n4cccc(C)c4nc3n(CCc3cccs3)c2=N)CC1			male Sprague-Dawley rat, plasma	intraperitoneal, 4 mg/kg	AUC(0-inf)	2450 ng·h/mL
C=C(CC(=O)OCOC(=O)OC(C)C)C(=O)O			PAMPA	10 µM, 4 h, pH 7.4	Papp	< 1 ×10⁻⁶ cm/s
